{"source": "ChEMBL document CHEMBL1157379", "about": "“Transcriptional response of Candida parapsilosis following exposure to farnesol” (2007)", "key": {"[1]": {"tested_on": "Candida parapsilosis", "test": "Decrease in PGA55 gene expression in Candida parapsilosis CLIB214 at 50 uM after 2 hrs by microarray based transcriptional profiling relative to control", "format": "functional", "procedure,_shortened": "(§1)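 Strain CLIB214 grown overnight in YPD at 30°C, diluted to A600 0.2 in fresh YPD at 30°C. After 4 h (A600 0.8), farnesol (40 mM methanol stock) added to 50 μM final, or an equal methanol volume as control; cells harvested 2 h later. RNA was accepted only with a 28S/18S ratio of 1.6–2.2. Cy3/Cy5-dCTP-labelled cDNA was made from 25 μg total RNA. Hybridisation was to duplicate-spotted 68-mer oligo arrays (3,849 genes) at 42°C for about 16 h. Six individual comparisons.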"}, "[2]": {"tested_on": "Candida parapsilosis", "test": "Increase in ERG7 gene expression in Candida parapsilosis CLIB214 at 50 uM after 2 hrs by microarray based transcriptional profiling relative to control", "format": "functional", "procedure,_shortened": "(§2)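 Strain grown overnight in YPD at 30°C, diluted to A600 0.2 in YPD at 30°C; farnesol (40 mM methanol stock) added at 4 h (A600 0.8), final 50 μM; methanol-only control. Cells collected 2 h later for RNA. Labelled cDNA from 25 μg total RNA (Cy3/Cy5-dCTP) hybridized to 68-mer oligo arrays at 42°C ~16 h; six individual comparisons analysed statistically.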"}, "[3]": {"tested_on": "Candida parapsilosis", "test": "Decrease in PIKA gene expression in Candida parapsilosis CLIB214 at 50 uM after 2 hrs by microarray based transcriptional profiling relative to control", "format": "functional", "procedure,_shortened": "as §1"}, "[4]": {"tested_on": "Candida parapsilosis", "test": "Increase in CGD gene ortholog accession number orf19.779 expression in Candida parapsilosis CLIB214 at 50 uM after 2 hrs by microarray based transcriptional profiling relative to control", "format": "functional", "procedure,_shortened": "as §1"}, "[5]": {"tested_on": "Candida parapsilosis", "test": "Increase in POT1 gene expression in Candida parapsilosis CLIB214 at 50 uM after 2 hrs by microarray based transcriptional profiling relative to control", "format": "functional", "procedure,_shortened": "as §2"}, "[6]": {"tested_on": "Candida parapsilosis", "test": "Decrease in CGD gene ortholog accession number orf19.5683 expression in Candida parapsilosis CLIB214 at 50 uM after 2 hrs by microarray based transcriptional profiling relative to control", "format": "functional", "procedure,_shortened": "(§3)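 Cells in YPD at 30°C treated with 50 μM farnesol at 4 h, with a methanol control. RNA harvested 2 h later and kept only if 28S/18S ratio was 1.6–2.2 with no degradation. 25 μg total RNA oligo-dT primed and labeled with Cy3/Cy5-dCTP. Labeled cDNA hybridized about 16 h at 42°C to duplicate-spotted 68-mer oligo arrays. Six individual comparisons analyzed statistically.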"}, "[7]": {"tested_on": "Candida parapsilosis", "test": "Decrease in CGD gene ortholog accession number orf19.530 expression in Candida parapsilosis CLIB214 at 50 uM after 2 hrs by microarray based transcriptional profiling relative to control", "format": "functional", "procedure,_shortened": "as §3"}, "[8]": {"tested_on": "Candida parapsilosis", "test": "Antifungal activity against Candida parapsilosis CLIB214 assessed as reduction of biofilm formation at 100 uM added 4 hrs after […] growth by crystal violet assay", "format": "functional", "set-up": "scale not given: the % may be the effect or the level left", "procedure,_shortened": "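Cells grown overnight in YNB, diluted to A600 1, and left to adhere 2 h at 37°C. Nonadherent cells washed off with PBS, then fresh YNB added and plates incubated 24 h at 37°C. Biofilms stained with 0.1% crystal violet for 15 min at 30°C, destained 4 h in 33% acetic acid, and read at A570.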"}, "[9]": {"tested_on": "Candida parapsilosis", "test": "Decrease in CGD gene ortholog accession number orf19.5156 expression in Candida parapsilosis CLIB214 at 50 uM after 2 hrs by microarray based transcriptional profiling relative to control", "format": "functional", "procedure,_shortened": "as §3"}, "[10]": {"tested_on": "Candida parapsilosis", "test": "Effect on GDH2 gene expression in Candida parapsilosis CLIB214 by microarray based transcriptional profiling", "format": "functional, organism-based", "procedure,_shortened": "as §1"}, "[11]": {"tested_on": "Candida parapsilosis", "test": "Increase in CGD gene ortholog accession number orf19.1953 expression in Candida parapsilosis CLIB214 at 50 uM after 2 hrs by microarray based transcriptional profiling relative to control", "format": "functional", "procedure,_shortened": "as §1"}, "[12]": {"tested_on": "Candida parapsilosis", "test": "Antifungal activity against Candida parapsilosis CLIB214 assessed as growth inhibition at 50 uM added 4 hrs after […] growth", "format": "functional, organism-based", "procedure,_shortened": "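C. parapsilosis CLIB214 grown overnight in YPD at 30°C, diluted to A600 0.2 in fresh YPD, grown 4 h (A600 0.8), then farnesol added at final 10, 20, 50 or 100 μM from a 40 mM methanol stock. Methanol-only controls. Growth followed by A600 or by cell counting with a particle counter.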"}, "[13]": {"tested_on": "Candida parapsilosis", "test": "Increase in GAR1 gene expression in Candida parapsilosis CLIB214 at 50 uM after 2 hrs by microarray based transcriptional profiling relative to control", "format": "functional", "procedure,_shortened": "as §2"}, "[14]": {"tested_on": "Candida parapsilosis", "test": "Decrease in STE23 gene expression in Candida parapsilosis CLIB214 at 50 uM after 2 hrs by microarray based transcriptional profiling relative to control", "format": "functional", "procedure,_shortened": "as §1"}, "[15]": {"tested_on": "Candida parapsilosis", "test": "Antifungal activity against Candida parapsilosis CLIB214 assessed as growth inhibition at 50 uM added after 8 hrs of bacterial growth measured after 4 hrs", "format": "functional", "conditions": "Lodderomyces parapsilosis", "procedure,_shortened": "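Overnight YPD culture at 30°C diluted to A600 0.2 in YPD. Farnesol added to 50 μM final at 2, 4, 6 or 8 h of growth (A600 about 0.8 at 4 h, 2.3 at 6 h, 6 at 8 h). Growth compared with methanol controls by A600 or cell counts.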"}, "[16]": {"tested_on": "Candida parapsilosis", "test": "Decrease in CGD gene ortholog accession number orf19.719 expression in Candida parapsilosis CLIB214 at 50 uM after 2 hrs by microarray based transcriptional profiling relative to control", "format": "functional", "procedure,_shortened": "as §1"}, "[17]": {"tested_on": "Candida parapsilosis", "test": "Increase in GenBank accession number NP_943645.1 expression in Candida parapsilosis CLIB214 at 50 uM after 2 hrs by microarray based transcriptional profiling relative to control", "format": "functional", "procedure,_shortened": "as §2"}, "[18]": {"tested_on": "Candida albicans", "test": "Antifungal activity against Candida albicans assessed as microbila killing effect", "format": "functional"}, "[19]": {"tested_on": "Candida parapsilosis", "test": "Increase in GLN1 gene expression in Candida parapsilosis CLIB214 by RT-PCR", "format": "functional, organism-based", "procedure,_shortened": "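Cultures in YPD at 30°C, diluted to A600 0.2; 50 μM farnesol (final) or methanol added at 4 h, RNA harvested 2 h later. RT-PCR: 95°C hot start 1 min 30 s, then 26 cycles (95°C 40 s, 55°C 2 min, 72°C 3 min), final 72°C 5 min; each gene signal normalized to ACT1.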"}, "[20]": {"tested_on": "Candida parapsilosis", "test": "Decrease in ARG11 gene expression in Candida parapsilosis CLIB214 at 50 uM after 2 hrs by microarray based transcriptional profiling relative to control", "format": "functional", "procedure,_shortened": "as §3"}, "[21]": {"tested_on": "Candida parapsilosis", "test": "Increase in CGD gene ortholog accession number orf19.3349 expression in Candida parapsilosis CLIB214 at 50 uM after 2 hrs by microarray based transcriptional profiling relative to control", "format": "functional", "procedure,_shortened": "as §1"}, "[22]": {"tested_on": "Candida parapsilosis", "test": "Increase in ATP2 gene expression in Candida parapsilosis CLIB214 at 50 uM after 2 hrs by microarray based transcriptional profiling relative to control", "format": "functional", "procedure,_shortened": "as §1"}, "[23]": {"tested_on": "Candida parapsilosis", "test": "Increase in CGD gene ortholog accession number orf19.7097 expression in Candida parapsilosis CLIB214 at 50 uM after 2 hrs by microarray based transcriptional profiling relative to control", "format": "functional", "procedure,_shortened": "as §1"}, "[24]": {"tested_on": "Candida parapsilosis", "test": "Decrease in RIA1 gene expression in Candida parapsilosis CLIB214 at 50 uM after 2 hrs by microarray based transcriptional profiling relative to control", "format": "functional", "procedure,_shortened": "as §1"}, "[25]": {"tested_on": "Candida parapsilosis", "test": "Increase in CGD gene ortholog accession number orf19.1230 expression in Candida parapsilosis CLIB214 at 50 uM after 2 hrs by microarray based transcriptional profiling relative to control", "format": "functional", "procedure,_shortened": "as §1"}}, "note": "Activity calls are given as the source filed them. The calls are words filed in the database; no cut-off is given here.", "data": [{"compound": "CC(C)=CCC/C(C)=C/CC/C(C)=C/CO", "note": "[FARNESOL]", "values": [{"measurement": "fold change (FC)", "setting": "[1]", "value": 1.76}, {"measurement": "fold change (FC)", "setting": "[2]", "value": 1.68}, {"measurement": "fold change (FC)", "setting": "[3]", "value": 1.65}, {"measurement": "fold change (FC)", "setting": "[4]", "value": 1.72}, {"measurement": "fold change (FC)", "setting": "[5]", "value": 1.71}, {"measurement": "fold change (FC)", "setting": "[6]", "value": 1.51}, {"measurement": "fold change (FC)", "setting": "[7]", "value": 1.89}, {"measurement": "Activity", "setting": "[8]", "value": 30, "unit": "%"}, {"measurement": "fold change (FC)", "setting": "[9]", "value": 2.02}, {"measurement": "Activity", "setting": "[10]", "value": "inactive"}, {"measurement": "fold change (FC)", "setting": "[11]", "value": 1.77}, {"measurement": "Activity", "setting": "[12]", "value": "Active"}, {"measurement": "fold change (FC)", "setting": "[13]", "value": 2.89}, {"measurement": "fold change (FC)", "setting": "[14]", "value": 2.13}, {"measurement": "inhibition at 50 µM", "setting": "[15]", "value": 16, "unit": "%"}, {"measurement": "fold change (FC)", "setting": "[16]", "value": 1.65}, {"measurement": "fold change (FC)", "setting": "[17]", "value": 2.05}, {"measurement": "Activity", "setting": "[18]", "value": 80, "unit": "%"}, {"measurement": "Activity", "setting": "[19]", "value": "Active"}, {"measurement": "fold change (FC)", "setting": "[20]", "value": 1.56}, {"measurement": "fold change (FC)", "setting": "[21]", "value": 1.78}, {"measurement": "fold change (FC)", "setting": "[22]", "value": 2.16}, {"measurement": "fold change (FC)", "setting": "[23]", "value": 1.86}, {"measurement": "fold change (FC)", "setting": "[24]", "value": 1.65}, {"measurement": "fold change (FC)", "setting": "[25]", "value": 1.53}]}]}
